Experimental data published in publication PMC12765261 (Journal of Pharmaceutical Analysis, 2025).
Counter-ions that a name gives are not always drawn.

What was measured:
Hygroscopicity test = assay type: physicochemical; conditions: 25 °C/80% RH for 24 h
Outline: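 Co-amorphous samples were held at 25 °C/80% RH for 24 h, and percentage weight gain was calculated, n = 3. Pharmacopeial criteria were applied: a gain above 2% but below 15% counts as hygroscopic.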

Stability experiments = assay type: physicochemical; conditions: 75% RH for 5 and 10 days
H9c2 cells = experiment: Cytotoxicity, MTT assay under HGHI conditions; assay type: cell-based; conditions: 24 h
Outline: (§1)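 Cell lines were kept in DMEM (25 mM glucose, 10% FBS, 1% penicillin/streptomycin) at 37 °C and 5% CO2. Insulin resistance was induced with 30 mM glucose plus 5 μM insulin for 30 h. Cells were then exposed for 24 h under these conditions to a range of concentrations of the single components, a physical mixture or the co-amorphous system. Viability was read by MTT, n = 3, mean ± SD.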

HepG2 cells = experiment: Cytotoxicity, MTT assay under HGHI conditions; assay type: cell-based; conditions: 24 h
Outline: as §1

[1] = system: GLUT4 expression in H9c2 cells; experiment: GLUT4 immunofluorescence; assay type: cell-based; conditions: 2 h pre-treatment before HGHI incubation
Outline: (§2)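 Before the high-glucose/high-insulin step (30 mM glucose, 5 μM insulin, 30 h), cells were pre-treated for 2 h with the PI3K inhibitor LY294002 or the AMPK inhibitor dorsomorphin. They then received test compounds at varying concentrations for 24 h. GLUT4 was immunostained with a rabbit polyclonal primary and a fluorescein-conjugated secondary, with DAPI for nuclei. Cells were imaged by confocal microscopy and GLUT4 signal was quantified.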

[2] = system: GLUT4 expression in HepG2 cells; experiment: GLUT4 immunofluorescence; assay type: cell-based; conditions: 2 h pre-treatment before HGHI incubation
Outline: as §2

SMILES | Percentage of weight gain (hygroscopicity) (Hygroscopicity test) [%] | Phase stability under high humidity (XRD) (Stability experiments) | Concentrations showing cytotoxicity (H9c2 cells) | Concentrations showing cytotoxicity (HepG2 cells) | Effect of inhibitor on GLUT4 fluorescence induced by COA-I [1] | Effect of inhibitor on GLUT4 fluorescence induced by COA-I [2]
CCOc1ccc(Cc2cc([C@@H]3O[C@H](CO)[C@@H](O)[C@H](O)[C@H]3O)ccc2Cl)cc1 [DAP, Dapagliflozin] | 5.36 | remained amorphous |  |  |  | 
CCc1ccc(CCOc2ccc(CC3SC(=O)NC3=O)cc2)nc1 (stereo not drawn) [PIO, Pioglitazone] | 0.86 |  | higher than 10 μM | higher than 10 μM |  | 
O=c1cc(N2CCOCC2)oc2c(-c3ccccc3)cccc12 [LY294002] |  |  |  |  | attenuated | attenuated
c1cc(-c2cnn3cc(-c4ccc(OCCN5CCCCC5)cc4)cnc23)ccn1 [compound C, dorsomorphin (compound C) dihydrochloride] |  |  |  |  | attenuated | attenuated
